This passage reports EC50 and inhibition results from ChEMBL document CHEMBL1144102, “New cytotoxic polyacetylenes from the marine sponge Petrosia” (1999).

Holding throughout (format): functional
Assay [1] has as its system SK-MEL-2. Kind of assay: Cytotoxicity against human SK-MEL-2 cells by MTT assay. Conditions: read-out: ED50 (the source's name). A general note: Formazan colour is commonly taken as a measure of viable cells.
Assay [2] deals with Simian virus 40. Kind of assay: Antiviral activity against SV40 virus assessed as inhibition of DNA replication at 125 uM. The following applies: Betapolyomavirus macacae. The procedure, abridged:
(§1)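 Cell-free SV40 origin DNA replication: mixtures contained 40 mM creatine phosphate-di-Tris (pH 7.7), creatine kinase, 7 mM MgCl2, 0.5 mM DTT, 4 mM ATP, 200 µM UTP/GTP/CTP, 100 µM dATP/dGTP/dCTP, 25 µM [3H]dTTP, SV40 T-Ag, SV40 origin plasmid (pUC) and replication proteins. Incubated 90 min at 37 °C, then acid-insoluble radioactivity counted.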

The test system of assay [3] is Simian virus 40. The assay can be described thus: Antiviral activity against SV40 virus assessed as inhibition of DNA replication at 250 uM. Conditions: Betapolyomavirus macacae. The procedure, abridged: as §1
In assay [4] the test system is A549. The assay can be described thus: Cytotoxicity against human A549 cells by MTT assay. Conditions: read-out: ED50 (the source's name).
In assay [5] the test system is SK-OV-3. Kind of assay: Cytotoxicity against human SKOV3 cells by MTT assay. The following applies: read-out: ED50 (the source's name).
Assay [6] deals with HCT-15. The assay can be described thus: Cytotoxicity against human HCT-15 cells by MTT assay. Conditions: read-out: ED50 (the source's name).
In assay [7] the test system is Simian virus 40. The assay can be described thus: Antiviral activity against SV40 virus assessed as inhibition of DNA replication at 500 uM. The following applies: Betapolyomavirus macacae. The procedure, abridged:
as §1

In assay [8] the test system is XF498. The assay can be described thus: Cytotoxicity against human XF498 cells by MTT assay. Conditions: read-out: ED50 (the source's name).

The structures appear in SMILES notation. In brackets after ≈: the same amount, converted by molar mass.

The term inhibition denotes how much of the control response was suppressed. Consider `C#C/C=C\CCCCCCCCCCCCC/C=C\CCCC/C=C\CCCCC#C[C@@H](O)C#CCCCCCC/C=C/[C@H](O)C#C` [NOR-3S,14S-PETROCORTYNE A], for which the EC50 in assay [1] was determined as 3.8 µg/mL (≈ 5.93 µM); in assay [4], 7.3 µg/mL (≈ 11.4 µM); in assay [5], 4.4 µg/mL (≈ 6.86 µM); in assay [6], 3.5 µg/mL (≈ 5.46 µM); in assay [8], 6.1 µg/mL (≈ 9.52 µM). In addition, the inhibition at 125 µM in assay [2] came to 12%. Further, the inhibition at 250 µM in assay [3] amounted to 47%. In assay [7], the inhibition at 500 µM is 70%.
As to `C#C/C=C\CCCCCCCCCCCCC/C=C/C(=O)CCCC/C=C\CCCCC#C[C@@H](O)C#CCCCCCC/C=C/[C@H](O)C#C` [PETROTETRAYNDIOL C], the EC50 is 4.1 µg/mL (≈ 6.13 µM) in assay [1]; more than 10 µg/mL in assay [4]; 4.2 µg/mL (≈ 6.28 µM) in assay [5]; 5.7 µg/mL (≈ 8.52 µM) in assay [6]; 12.7 µg/mL (≈ 19 µM) in assay [8]. For the same molecule, the inhibition at 125 µM in assay [2] was determined as 45%. In assay [3], the inhibition at 250 µM came to 46%. In addition, the inhibition at 500 µM in assay [7] stood at 81%.
